# According to ChEMBL document CHEMBL1687803, “Elevated linezolid resistance in clinical cfr-positive Staphylococcus aureus isolates is associated with co-occurring mutations in ribosomal protein L3” (2010):
# Legend:
# Format in all cases: functional
# Staphylococcus aureus [1] = assay: Antibacterial activity against clinical-derived Staphylococcus aureus isolate 51312 harboring ribosomal protein L3 deltaMet169-Gly174 mutant by broth microdilution method
# In short: (§1)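 MICs were measured by broth microdilution following CLSI guidelines against clinical cfr-positive S. aureus isolates. Oxazolidinones and comparator antibiotics were tested. Extra ribosomal mutations were identified by sequencing 23S rRNA domain V of all alleles and the rplC and rplD genes.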
# Staphylococcus aureus [2] = assay: Antibacterial activity against laboratory-derived Staphylococcus aureus ATCC 29213 by broth microdilution method
# In short: (§2)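 MICs were measured by CLSI broth microdilution against the S. aureus ATCC 29213 parent or its isogenic L3 mutants. The mutants had been selected earlier in vitro with oxazolidinones. Oxazolidinones and comparator antibiotics were tested. L3 mutations use staphylococcal numbering.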
# Staphylococcus aureus [3] = assay: Antibacterial activity against laboratory-derived Staphylococcus aureus isolate 29213-1 harboring ribosomal protein L3 Gly155Arg mutant by broth microdilution method; in short: as §2
# Staphylococcus aureus [4] = assay: Antibacterial activity against laboratory-derived Staphylococcus aureus isolate 29213-1 harboring ribosomal protein L3 Gly155Arg mutant and cfr-containing p42262 by broth microdilution method
# In short: (§3)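 The S. aureus ATCC 29213 parent and its isogenic L3 mutants carried the cfr plasmid p42262, introduced by electroporation. The plasmid came from clinical strain 42262. MICs were then measured by CLSI broth microdilution against oxazolidinones and comparator antibiotics.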
# Staphylococcus aureus [5] = assay: Antibacterial activity against clinical-derived Staphylococcus aureus isolate 42262 by broth microdilution method; in short: as §1
# Staphylococcus aureus [6] = assay: Antibacterial activity against laboratory-derived Staphylococcus aureus ATCC 29213 harboring cfr-containing p42262 by broth microdilution method; in short: as §3
# Staphylococcus aureus [7] = assay: Antibacterial activity against laboratory-derived Staphylococcus aureus isolate 29213-3 harboring ribosomal protein L3 deltaPhe127-His146 mutant by broth microdilution method; in short: as §2
# Staphylococcus aureus [8] = assay: Antibacterial activity against laboratory-derived Staphylococcus aureus isolate 29213-3 harboring ribosomal protein L3 deltaPhe127-His146 mutant and cfr-containing p42262 by broth microdilution method; in short: as §3
# Staphylococcus aureus [9] = assay: Antibacterial activity against clinical-derived Staphylococcus aureus isolate harboring ribosomal protein L3 deltaSer145/His146Tyr mutant by broth microdilution method; in short: as §1
# Staphylococcus aureus [10] = assay: Antibacterial activity against laboratory-derived Staphylococcus aureus isolate 29213-2 harboring ribosomal protein L3 Gly155Arg/Met169Leu mutant by broth microdilution method; in short: as §2
# Staphylococcus aureus [11] = assay: Antibacterial activity against laboratory-derived Staphylococcus aureus isolate 29213-2 harboring ribosomal protein L3 Gly155Arg/Met169Leu mutant and cfr-containing p42262 by broth microdilution method; in short: as §3
# Staphylococcus aureus [12] = assay: Antibacterial activity against cfr positive Staphylococcus aureus clinical isolate by broth microdilution method
# In short: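 MICs against clinical cfr-positive S. aureus isolates (groups 1–3 plus an environmental strain), by CLSI broth microdilution. Non-isogenic ATCC 29213 served as a linezolid-susceptible control strain. Isolates were also characterised by sequencing 23S rRNA domain V (all alleles), rplC (L3) and rplD (L4).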
# Staphylococcus aureus [13] = assay: Antibacterial activity against laboratory-generated cfr-transformed Staphylococcus aureus by broth microdilution method
# In short: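 Isogenic panel in the S. aureus ATCC 29213 background: wild-type parent and three laboratory-selected L3 mutants, each electroporated with cfr plasmid p42262 from clinical strain 42262. MICs were read by CLSI broth microdilution.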
SMILES,MIC (Staphylococcus aureus [1]) [µg/mL],MIC (Staphylococcus aureus [2]) [µg/mL],MIC (Staphylococcus aureus [3]) [µg/mL],MIC (Staphylococcus aureus [4]) [µg/mL],MIC (Staphylococcus aureus [5]) [µg/mL],MIC (Staphylococcus aureus [6]) [µg/mL],MIC (Staphylococcus aureus [7]) [µg/mL],MIC (Staphylococcus aureus [8]) [µg/mL],MIC (Staphylococcus aureus [9]) [µg/mL],MIC (Staphylococcus aureus [10]) [µg/mL],MIC (Staphylococcus aureus [11]) [µg/mL],MIC (Staphylococcus aureus [12]) [µg/mL],MIC (Staphylococcus aureus [13]) [µg/mL]
CC(=O)NC[C@H]1CN(c2ccc(-c3ccc(CNCc4cnn[nH]4)cc3)c(F)c2)C(=O)O1 [RADEZOLID],8,1,1,4,4,2,2,8,4,2,8,–,–
C=C[C@]1(C)C[C@@H](OC(=O)CSCCN(CC)CC)[C@]2(C)[C@H](C)CC[C@]3(CCC(=O)[C@H]32)[C@@H](C)[C@@H]1O [TIAMULIN],> 64,0.5,8,> 64,> 64,> 64,4,> 64,> 64,4,> 64,–,–
CC(=O)NC[C@H]1CN(c2ccc(N3CCOCC3)c(F)c2)C(=O)O1 [LINEZOLID],64,–,–,32,16,16,8,64,32,8,64,8,8
Cn1nnc(-c2ccc(-c3ccc(N4C[C@H](CO)OC4=O)cc3F)cn2)n1 [TEDIZOLID],2,0.5,1,1,0.5,0.5,2,2,1,2,2,–,–
O=C(N[C@H](CO)[C@H](O)c1ccc([N+](=O)[O-])cc1)C(Cl)Cl [CHLORAMPHENICOL],> 64,8,8,> 64,> 64,> 64,8,> 64,> 64,8,> 64,–,–
